Data from ChEMBL document CHEMBL1134480, “Antiplasmodial activity and cytotoxicity of bis-, tris-, and tetraquinolines with linear or cyclic amino linkers” (J Med Chem, 2001).

Key:
Mus musculus [1] = species: Mus musculus; assay: In vitro cytotoxic activity against mouse peritoneal macrophages at a concentration 2 uM; Non-toxic; format: functional
Plasmodium falciparum [2] = assay: In vitro growth inhibition of Plasmodium falciparum FcB1R; format: functional, organism-based
Outline: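 Asynchronous P. falciparum cultures were grown in human erythrocytes at 0.5% parasitemia and 1% hematocrit. They were exposed to serial drug dilutions, with DMSO ≤0.1%, for 24 h at 37 °C before adding 0.5 µCi [3H]hypoxanthine per well. Inhibition was measured as incorporated radioactivity versus drug-free controls on the same plate. IC50 came from concentration–response curves, reported as mean ± SD of three independent experiments; FcB1R used several experiments.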

Plasmodium falciparum [3] = assay: (§1) In vitro growth inhibition of Plasmodium falciparum F32; format: functional, organism-based
Outline: (§2)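 Asynchronous P. falciparum cultures in human erythrocytes (0.5% parasitemia, 1% final hematocrit) exposed to serially diluted drug for 24 h at 37 °C, then pulsed with 0.5 µCi [³H]hypoxanthine per well. Inhibition from incorporated radioactivity versus drug-free control on the same plate; IC50 from concentration-response curve; mean ± SD of three independent experiments. DMSO ≤0.1% final.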

MRC5 [4] = assay: Cytotoxicity against MRC-5 cells at concentration 1 uM; format: functional; conditions: Homo sapiens
Outline: (§3)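 MRC-5 human embryonic lung diploid cells were seeded at 5000 per well. After 24 h the cells were washed and exposed to 2-fold drug dilutions in RPMI + 5% FCS, with final DMSO below 0.5%. Incubation was 7 days at 37 °C in 5% CO2. Viability was read by MTT absorbance at 540 nm.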

MRC5 [5] = assay: Cytotoxicity against MRC-5 cells at concentration 32 uM; format: functional; conditions: Homo sapiens; outline: as §3
Plasmodium falciparum [6] = assay: (§4) In vitro growth inhibition of Plasmodium falciparum D6; format: functional, organism-based; outline: as §2
Plasmodium falciparum [7] = assay: (§5) In vitro growth inhibition of Plasmodium falciparum W2; format: functional, organism-based; outline: as §2
[8] = In vitro cytotoxic activity against mouse peritoneal macrophages at a concentration 32 uM; Toxic; format: toxicity
MRC5 [9] = assay: Cytotoxicity against MRC-5 cells at concentration 8 uM; format: functional; conditions: Homo sapiens; outline: as §3
MRC5 [10] = assay: Cytotoxicity against MRC-5 cells at concentration 0.5 uM; format: functional; conditions: Homo sapiens; outline: as §3
[11] = In vitro cytotoxic activity against mouse peritoneal macrophages at a concentration 8 uM; Toxic; format: toxicity
Plasmodium falciparum [12] = assay: as §4; format: functional, organism-based; remark: listed apart in the source
Plasmodium falciparum [13] = assay: as §1; format: functional, organism-based; remark: listed apart in the source
Plasmodium falciparum [14] = assay: as §5; format: functional, organism-based; remark: listed apart in the source
Mus musculus [15] = species: Mus musculus; assay: In vitro cytotoxic activity against mouse peritoneal macrophages at a concentration 8 uM; Non-toxic; format: functional
[16] = In vitro cytotoxic activity against mouse peritoneal macrophages at a concentration 2 uM; Toxic; format: toxicity
[17] = In vitro cytotoxicity against mouse peritoneal macrophages at concentration 32 uM; Toxic; format: toxicity
[18] = Inhibition of haem polymerization
Outline: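 Insoluble FcB1R trophozoite material (~4 × 10^7 parasites) was mixed with 0.3 mM bovine haematin in 60 mM sodium acetate, pH 5, plus drug at varied concentrations and 1% DMSO, then incubated 4 h at 37 °C. The washed pellet was treated with SDS, and polymerized haem was dissolved in NaOH and read at 404 nm. Values were corrected for endogenous haemozoin to give IC50. Data are the mean of two independent experiments, each run in duplicate.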

Row | Structure (SMILES) | Cytotoxicity (Mus musculus [1]) | IC50 (Plasmodium falciparum [2]) [nM] | IC50 (Plasmodium falciparum [3]) [nM] | cytotoxicity at 1 µM (MRC5 [4]) [%] | cytotoxicity at 32 µM (MRC5 [5]) [%] | IC50 (Plasmodium falciparum [6]) [nM] | IC50 (Plasmodium falciparum [7]) [nM] | Cytotoxicity [8] | cytotoxicity at 8 µM (MRC5 [9]) [%] | cytotoxicity at 0.5 µM (MRC5 [10]) [%] | Cytotoxicity [11] | IC50 (Plasmodium falciparum [12]) [nM] | IC50 (Plasmodium falciparum [13]) [nM] | IC50 (Plasmodium falciparum [14]) [nM] | Cytotoxicity (Mus musculus [15]) | Cytotoxicity [16] | Cytotoxicity [17] | IC50 [18] [nM]
1 | O=C(CCN1CCCCC1)N1CCN(c2ccnc3cc(Cl)ccc23)CCN(c2ccnc3cc(Cl)ccc23)CC1 | Not toxic | 38.6 | 16.1 | 0 | 91 | 18.9 | 50.2 | Toxic | 87 | 0 | Toxic |  |  |  |  |  |  | 
2 | O=C(CCC(=O)N1CCN(c2ccnc3cc(Cl)ccc23)CCN(c2ccnc3cc(Cl)ccc23)CC1)N1CCN(c2ccnc3cc(Cl)ccc23)CCN(c2ccnc3cc(Cl)ccc23)CC1 | Not toxic | 38.1 |  | 0 | 0 |  |  |  | 0 | 0 |  | 21.9 | 23.7 | 29.5 | Not toxic |  |  | 
3 | O=C(CCCC(=O)N1CCN(c2ccnc3cc(Cl)ccc23)CCN(c2ccnc3cc(Cl)ccc23)CC1)N1CCN(c2ccnc3cc(Cl)ccc23)CCN(c2ccnc3cc(Cl)ccc23)CC1 | Not toxic | 18.3 |  | 0 | 0 | 18.5 |  |  | 0 | 0 |  |  | 17.9 | 29.2 | Not toxic |  |  | 
4 | CC(N)C(=O)N1CCN(c2ccnc3cc(Cl)ccc23)CCN(c2ccnc3cc(Cl)ccc23)CC1 (stereo not given) | Not toxic | 228 |  | 0 | 88 |  |  | Toxic | 0 | 0 | Toxic |  |  |  |  |  |  | 
5 | O=C(CCCCCCCCCCC(=O)N1CCN(c2ccnc3cc(Cl)ccc23)CCN(c2ccnc3cc(Cl)ccc23)CC1)N1CCN(c2ccnc3cc(Cl)ccc23)CCN(c2ccnc3cc(Cl)ccc23)CC1 | Not toxic | 79.1 |  | 0 | 0 |  |  |  | 0 | 0 |  | 123 | 133 | 180 | Not toxic |  |  | 
6 | O=C(CCCCCCCN1CCCCC1)N1CCN(c2ccnc3cc(Cl)ccc23)CCN(c2ccnc3cc(Cl)ccc23)CC1 |  | 81.1 |  | 0 | 91 |  |  | Toxic | 91 | 0 | Toxic |  |  |  |  | Toxic |  | 
7 | O=C(CCCCCCCCCCCN1CCCCC1)N1CCN(c2ccnc3cc(Cl)ccc23)CCN(c2ccnc3cc(Cl)ccc23)CC1 |  | 109 |  | 11 | 89 |  |  | Toxic | 92 | 0 | Toxic |  |  |  |  | Toxic |  | 
8 | O=C(CCCCCCCC(=O)N1CCN(c2ccnc3cc(Cl)ccc23)CCN(c2ccnc3cc(Cl)ccc23)CC1)N1CCN(c2ccnc3cc(Cl)ccc23)CCN(c2ccnc3cc(Cl)ccc23)CC1 | Not toxic | 22.6 |  | 0 | 0 |  |  | Toxic | 0 | 0 |  | 41.7 | 46.3 | 67.2 | Not toxic |  |  | 
9 | O=C(CCCOCc1ccccc1)N1CCN(c2ccnc3cc(Cl)ccc23)CCN(c2ccnc3cc(Cl)ccc23)CC1 | Not toxic | 1000 |  | 0 | 14 |  |  |  | 0 | 0 |  |  |  |  | Not toxic |  | Toxic | 
10 | O=C(c1ccc(C(=O)N2CCN(c3ccnc4cc(Cl)ccc34)CCN(c3ccnc4cc(Cl)ccc34)CC2)cc1)N1CCN(c2ccnc3cc(Cl)ccc23)CCN(c2ccnc3cc(Cl)ccc23)CC1 | Not toxic | 266 |  | 0 | 0 |  |  |  | 0 | 0 |  |  |  |  | Not toxic |  |  | 
11 | O=C(CNCC(=O)N1CCN(c2ccnc3cc(Cl)ccc23)CCN(c2ccnc3cc(Cl)ccc23)CC1)N1CCN(c2ccnc3cc(Cl)ccc23)CCN(c2ccnc3cc(Cl)ccc23)CC1 | Not toxic | 103 |  | 0 | 0 |  |  |  | 0 | 0 |  |  |  |  | Not toxic |  |  | 
12 | O=C(O)CCC(=O)N1CCN(c2ccnc3cc(Cl)ccc23)CCN(c2ccnc3cc(Cl)ccc23)CC1 | Not toxic | > 1000 |  | 1 | 0 |  |  |  | 0 | 0 |  |  |  |  | Not toxic |  |  | 
13 | N=C(N)NCCC(=O)N1CCN(c2ccnc3cc(Cl)ccc23)CCN(c2ccnc3cc(Cl)ccc23)CC1 | Not toxic | > 1000 |  | 0 | 0 |  |  |  | 0 | 0 |  |  |  |  | Not toxic |  |  | 
14 | O=C(O)CCCC(=O)N1CCN(c2ccnc3cc(Cl)ccc23)CCN(c2ccnc3cc(Cl)ccc23)CC1 | Not toxic | 940 |  | 0 | 0 |  |  |  | 0 | 0 |  |  |  |  | Not toxic |  |  | 
15 | CC(C)(C)OC(=O)NCCC(=O)N1CCN(c2ccnc3cc(Cl)ccc23)CCN(c2ccnc3cc(Cl)ccc23)CC1 | Not toxic | > 1000 |  | 0 | 100 |  |  |  | 0 | 0 |  |  |  |  | Not toxic |  | Toxic | 
16 | Clc1ccc2c(N3CCNCCN(c4ccnc5cc(Cl)ccc45)CC3)ccnc2c1 | Not toxic |  |  | 0 | 0 | 74.5 |  |  | 0 | 0 |  |  | 64.6 | 170 | Not toxic |  |  | 170000
17 | O=C(CCCCN1CCCCC1)N1CCN(c2ccnc3cc(Cl)ccc23)CCN(c2ccnc3cc(Cl)ccc23)CC1 | Not toxic | 132 |  | 0 | 92 |  |  | Toxic | 92 | 0 | Toxic |  |  |  |  |  |  | 
